Read-outs that look alike come from different tables or passages of the source.
What was measured:
Hep 3B (hepatoma) cells = experiment: MTT cytotoxicity assay, Hep 3B; type: cell-based, human; conditions: read-out: IC50, in vitro cytotoxicity, Hep 3B, Hep 3B cells
[1] = system: HCT-116 (colon cancer) cells; experiment: MTT cytotoxicity assay, HCT-116; type: cell-based, human; conditions: read-out: IC50, in vitro cytotoxicity, HCT-116, HCT-116 cells
HL-60 (leukemia) cells = experiment: MTT cytotoxicity assay, HL-60; type: cell-based, human; conditions: read-out: IC50, in vitro cytotoxicity, HL-60, HL-60 cells
tubulin = experiment: Inhibition of [3H]colchicine binding to tubulin; conditions: 1 µM tubulin, 5 µM [3H]colchicine, 10 min at 37 °C; for Inhibition of Colchicine Binding % inhibition at tested concentration, 1 µM: 1 µM inhibitor; for Inhibition of Colchicine Binding % inhibition at tested concentration, 5 µM: 5 µM inhibitor
[2] = system: A549 (non-small cell lung carcinoma) cells; experiment: SRB cytotoxicity assay, A549; type: cell-based, human; conditions: read-out: IC50, in vitro cytotoxicity, A549
Method in brief: (§1)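 Cells exposed to test compound or DMSO vehicle for the stated periods, then fixed with 10% TCA. Staining used 0.4% (w/v) sulforhodamine B in 1% acetic acid, with unbound dye washed out in 1% acetic acid. Bound dye was dissolved in 10 mM Trizma base and absorbance read at 515 nm. IC50 taken from the resulting absorbance data.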

[3] = system: KB-VIN (p-glycoprotein-expressing epidermoid carcinoma of the nasopharynx) cells; experiment: SRB cytotoxicity assay, KB-VIN; type: cell-based, human; conditions: read-out: IC50, in vitro cytotoxicity, Kb-VIN, KB-VIN cells (vincristine-resistant)
Method in brief: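 For A549, KB, KB-VIN and DU145, an SRB assay was used. Cells were exposed to the test compound or DMSO, fixed with 10% TCA and stained with 0.4% (w/v) SRB in 1% acetic acid. Unbound dye was washed out with 1% acetic acid, bound dye solubilized in 10 mM Trizma base, and absorbance read at 515 nm.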

[4] = system: DU145 (prostate cancer) cells; experiment: SRB cytotoxicity assay, DU145; type: cell-based, human; conditions: read-out: IC50, in vitro cytotoxicity, DU145
Method in brief: as §1

[5] = system: KB (epidermoid carcinoma of the nasopharynx) cells; experiment: SRB cytotoxicity assay, KB; type: cell-based, human; conditions: read-out: IC50, in vitro cytotoxicity, KB
Method in brief: as §1

[6] = system: seven human cancer cell lines (HL-60, HCT-116, A549, Hep 3B, KB, KB-VIN, DU145); experiment: In vitro cytotoxicity, all seven cancer cell lines together; type: cell-based; conditions: read-out: IC50 values, range over all seven cancer cell lines
[7] = ip, once weekly for 3 courses; prior in vivo study; cited from earlier work
OVCAR-3 xenograft = conditions: ip, once weekly for 3 courses, cited from earlier work
[8] = system: 60 human tumor cell lines; experiment: NCI screening against 60 human tumor cell lines; type: cell-based
[9] = mice model, unpublished data
[10] = system: HL-60, HCT-116, H226, A549, Hep G2 and A498 cancer cell lines; experiment: Cytotoxicity of deacetylated amides 46-53; type: cell-based; conditions: read-out: IC50 values, cytotoxicity

| Molecule | IC50 (Hep 3B (hepatoma) cells) | IC50 [1] | IC50 (HL-60 (leukemia) cells) | IC50 [2] | IC50 [3] | IC50 [4] | IC50 [5] | also measured |
| --- | --- | --- | --- | --- | --- | --- | --- | --- |
| 2-(1-Anthracenyl)-6,7-methylenedioxyquinolin-4-one [Compound 45] | 2200 nM | 1600 nM | 530 nM | – | – | – | – | – |
| 2-(1-Naphthalenyl)-6,7-methylenedioxyquinolin-4-one [Compound 39] | 70 nM | 70 nM | 70 nM | 130 nM | 190 nM | 130 nM | 130 nM | Inhibition of Colchicine Binding % inhibition at tested concentration, 1 µM (tubulin): 33%; Inhibition of Colchicine Binding % inhibition at tested concentration, 5 µM (tubulin): 67%; IC50 [6]: 70 to 190 nM |
| 2-(2-Benzo[b]furyl)-6,7-methylenedioxyquinolin-4-one [Compound 38] | > 1000 nM | > 1000 nM | > 1000 nM | > 1000 nM | > 1000 nM | > 1000 nM | > 1000 nM | – |
| 2-(2-Benzo[b]thienyl)-6,7-methylenedioxyquinolin-4-one [Compound 36] | > 1000 nM | > 1000 nM | > 1000 nM | > 1000 nM | > 1000 nM | > 1000 nM | > 1000 nM | – |
| 2-(2-Naphthalenyl)-6,7-methylenedioxyquinolin-4-one [Compound 40] | > 1000 nM | > 1000 nM | 500 nM | > 1000 nM | > 1000 nM | > 1000 nM | > 1000 nM | – |
| 2-(2-Quinolinyl)-6,7-methylenedioxyquinolin-4-one [Compound 43] | > 5000 nM | > 5000 nM | > 5000 nM | > 5000 nM | > 5000 nM | > 5000 nM | > 5000 nM | – |
| 2-(2-fluorophenyl)-6,7-methylenedioxyquinolin-4-one [CHM-1] | – | – | – | – | – | – | – | Maximum tolerated dose (MTD) [7]: > 200 mg/kg; Extension of life span of tumor-bearing mice (OVCAR-3 xenograft; 79 mg/kg): 79%; Extension of life span of tumor-bearing mice (OVCAR-3 xenograft; 134 mg/kg): 133%; Extension of life span of tumor-bearing mice (OVCAR-3 xenograft; 200 mg/kg): 124% |
| 2-(3-Benzo[b]furyl)-6,7-methylenedioxyquinolin-4-one [Compound 37] | 90 nM | 50 nM | 30 nM | 2980 nM | 590 nM | 1870 nM | 1050 nM | Inhibition of Colchicine Binding % inhibition at tested concentration, 1 µM (tubulin): 39%; Inhibition of Colchicine Binding % inhibition at tested concentration, 5 µM (tubulin): 51%; Growth inhibition, NCI preliminary screening ([8]; HCC-2998, KM-12, SF-539, SNB-75, SK-MEL-5, IGROV1, OVCAR-3): significantly inhibited the growth; Cytotoxicity against leukemia cell lines, NCI preliminary screening ([8]; many leukemia cell lines (Figure 5)): potent selective cytotoxicity |
| 2-(3-Benzo[b]thienyl)-6,7-methylenedioxyquinolin-4-one [Compound 1] | 60 nM | 140 nM | 170 nM | > 250 nM | > 250 nM | > 250 nM | > 250 nM | Inhibition of Colchicine Binding % inhibition at tested concentration, 1 µM (tubulin): 25%; Inhibition of Colchicine Binding % inhibition at tested concentration, 5 µM (tubulin): 61% |
| 2-(3-Quinolinyl)-6,7-methylenedioxyquinolin-4-one [Compound 42] | > 100 nM | > 100 nM | > 100 nM | > 100 nM | > 100 nM | > 100 nM | > 100 nM | – |
| 2-(4-Quinolinyl)-6,7-methylenedioxyquinolin-4-one [Compound 41] | > 5000 nM | > 5000 nM | > 5000 nM | > 5000 nM | > 5000 nM | > 5000 nM | > 5000 nM | – |
| 2-(5-Quinolinyl)-6,7-methylenedioxyquinolin-4-one [Compound 44] | > 10000 nM | > 10000 nM | > 10000 nM | > 10000 nM | > 10000 nM | > 10000 nM | > 10000 nM | – |
| COc1cccc(-c2cc(O)c3cc(N4CCCC4)ccc3n2)c1 [B, 2-(3-methoxyphenyl)-6-pyrrolinylquinolin-4-one] | – | – | – | – | – | – | – | Maximum tolerated dose (MTD) [7]: 25 mg/kg; Antitumor activity against the OVCAR-3 xenograft model (OVCAR-3 xenograft; at MTD 25 mg/kg, prior in vivo study): moderate antitumor activity |
| O=P([O-])(O)Oc1cc(-c2ccccc2F)nc2cc3c(cc12)OCO3.[Na+] [CHM-1-P-Na] | – | – | – | – | – | – | – | Metabolism of the 6,7-methylenedioxy moiety [9]: metabolized to an ortho-quinone |
| O=C(Nc1ccc2c(c1)OCO2)c1csc2ccccc12 [Compound 46, N-(1,3-Benzodioxol-5-yl)-1-benzothiophene-3-carboxamide] | – | – | – | – | – | – | – | IC50 [10]: > 10000 nM |
| O=C(Nc1ccc2c(c1)OCO2)c1ccc2ccccc2c1 [Compound 50, N-(1,3-Benzodioxol-5-yl)naphthalene-2-carboxamide] | – | – | – | – | – | – | – | IC50 [10]: > 10000 nM |
| O=C(Nc1ccc2c(c1)OCO2)c1ccnc2ccccc12 [Compound 51, N-(1,3-Benzodioxol-5-yl)quinoline-4-carboxamide] | – | – | – | – | – | – | – | IC50 [10]: > 10000 nM |
| O=C(Nc1ccc2c(c1)OCO2)c1cccc2ncccc12 [Compound 53, N-(1,3-Benzodioxol-5-yl)quinoline-5-carboxamide] | – | – | – | – | – | – | – | IC50 [10]: > 10000 nM |

From PMC2761767 (Journal of medicinal chemistry, 2009)
